High-throughput results as filed in PubChem.
ARNT TACC3 PPI – disruptors of human ARNT/TACC3 interaction; Q9Y6A5; hit rate 0.66% among 390,000; inhibition, % at 9.99 µM; AlphaScreen His-ARNT PAS-B/GST-TACC3 binding, luminescence; TACC3 fragment carries E629A point mutation; AID 623870;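 active = mean inhibition of replicates at least 50% and at least half of replicates each reaching 50%; inconclusive = half or more replicates reach 50% but mean below 50%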
MLL AF4-AF9 inh – blocks AF4 peptide binding to human AF9; AID 651704; hit rate 0.47% among 350,000; P42568; AlphaScreen, biotin-AF4 peptide binding to FLAG-AF9; inhibition, % at 10 µM;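 active = every replicate reaching a set inhibition limit, whatever the replicate mean, cut at about 25% in these data; inconclusive = mean inhibition reaches that limit but some replicates miss it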
FN deposition inh – fibronectin deposition inhibition; AH1F fibroblasts, Alexa488-fibronectin deposition fluorescence, overnight; inhibition, % at 12.6 µM; hit rate 0.086% among 350,000;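 active = mean inhibition across replicates of 30% or more, regardless of how many single replicates reach that level; inconclusive = mean under 30% yet at least half of replicates reach 30%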
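Material: AH1F fibroblast monolayer depositing Alexa488-labelled fibronectin into matrix / Amount: 10000 AH1F cells per well / Signal: fluorescence 485/525 nm / Medium: DMEM, 2% serum / Compound: single dose, pinned / Incubation: 1 h cell adhesion before compound, then overnight fibronectin incubation / Reagent: Alexa488-FN, 24 nM final / Read-out: inhibition of fibronectin deposition signal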
PDI inh – PDI (human) enzyme inhibition; PDI insulin aggregation turbidity, A650, 90 min; inhibition, % at 10 µM; hit rate 0.052% among 350,000; AID 588391;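 active = mean inhibition across replicates of 30% or more, whatever share of single replicates reach that level; inconclusive = mean inhibition below 30% while every single replicate reaches 30%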
Target sequence (P07237 whole entry, looked up): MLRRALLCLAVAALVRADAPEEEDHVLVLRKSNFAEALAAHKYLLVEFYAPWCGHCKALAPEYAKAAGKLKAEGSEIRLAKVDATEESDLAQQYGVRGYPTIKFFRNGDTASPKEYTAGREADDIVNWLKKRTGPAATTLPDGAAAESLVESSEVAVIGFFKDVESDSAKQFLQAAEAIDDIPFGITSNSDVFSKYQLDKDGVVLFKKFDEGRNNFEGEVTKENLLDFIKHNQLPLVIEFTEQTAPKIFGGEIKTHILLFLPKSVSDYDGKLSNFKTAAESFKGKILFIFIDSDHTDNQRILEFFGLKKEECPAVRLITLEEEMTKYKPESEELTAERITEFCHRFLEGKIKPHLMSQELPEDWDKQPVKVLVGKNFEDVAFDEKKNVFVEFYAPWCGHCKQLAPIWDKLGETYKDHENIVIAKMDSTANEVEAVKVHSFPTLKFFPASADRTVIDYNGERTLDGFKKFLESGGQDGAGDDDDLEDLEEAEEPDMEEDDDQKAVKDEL
ERp5 block – blocks human ERp5 reductase activity on insulin; Q15084; AID 651711; hit rate 0.05% among 350,000; ERp5 insulin aggregation, absorbance 650 nm, 90 min; inhibition, % at 9.99 µM;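 active = mean replicate inhibition above about 25%, with every replicate also reaching it, limit read from the data, passing the limit was not always enough; inconclusive = only one of those two criteria met; inactive = neither criterion met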
FGF22 binding-1 – binders of recombinant human FGF22 by thermal shift; SYPRO orange fluorescence; percent of sucrose octasulfate shift, DMSO zero; activity (Tm shift, normalised), % at 9.99 µM; hit rate 1.5% among 340,000; AID 651658;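 active = mean Tm shift, scaled 0 neutral to 100 positive control, at about 1.3% or above, every replicate too, limit read from the data; inconclusive = no clear call, values can overlap the other calls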
Target sequence (Q9HCT0 whole entry, looked up): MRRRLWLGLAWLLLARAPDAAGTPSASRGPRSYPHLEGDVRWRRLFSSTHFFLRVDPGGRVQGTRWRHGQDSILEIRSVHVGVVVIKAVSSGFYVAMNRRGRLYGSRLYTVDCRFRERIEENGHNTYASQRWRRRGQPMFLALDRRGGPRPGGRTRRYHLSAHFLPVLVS
FGF22 binding-2 – FGF22 (human) binding in thermal shift; shares compounds with FGF22 binding-1; recombinant FGF22 thermal shift, SYPRO orange fluorescence; thermal shift activity, °C (ΔTm) at 38 µM; hit rate 2% among 1,000;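 active = fitted rise in melting shift crosses a set limit at or below the top valid dose tested; inconclusive = flat fit at mid-level activity, or a poor quality fit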
FGF22 TSA – binds human FGF22 shifting its melting temperature | shares compounds with FGF22 binding-1 | Thermal shift assay, SYPRO orange, melting temperature shift | Tm shift (activity), % at 38 µM | 50 tested, under 10 active;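 active = compounds whose fitted dose curve of melting temperature shift rises past a set threshold within the tested doses; inconclusive = flat curve at moderate activity, or poor curve fit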
SYPRO no-protein – shows thermal shift signal without protein, FGF22 counter-screen; shares compounds with FGF22 binding-1; compound-only SYPRO orange thermal shift counter-screen, no protein; AC50, µM (titrated, usually from 38 µM); hit rate 2% among 1,000; AID 743019;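 active = rising signal whose fitted curve reaches the 0.54 level within the top valid dose, showing a melting point, actives reach about 13 µM in these data; inactive = the rest, including activity in the opposite direction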; note: value is where the raw curve crosses a fixed level and not half-maximal
Hits are given with their value; n = inactive; u = inconclusive; x = not tested or not shown. An excerpt weighted towards active compounds, which were near 2.1% of everything screened.

SMILES	ARNT TACC3 PPI	MLL AF4-AF9 inh	FN deposition inh	PDI inh	ERp5 block	FGF22 binding-1	FGF22 binding-2	SYPRO no-protein	others
COc1cccc(NC(=O)CN2CCN(S(=O)(=O)c3ccc(F)cc3)CC2)c1	n	n	x	n	n	28.4	n	n
O=C(O)C1CSC2(CCN(Cc3ccccc3)CC2)N1 (stereo not given)	n	n	x	n	n	39	n	n
CC(C)CC(=O)n1sc(NC(=O)c2ccccc2)nc1=O	n	n	x	n	n	2.5	n	n
COc1ccc(/C=N/NC(=O)c2cc[n+]([O-])cc2)cc1OC	n	x	x	n	x	x	x	x
C[C@@H]1CN([C@H](C)CO)S(=O)(=O)c2ccc(C#CC3CC3)cc2O[C@H]1CN(C)C(=O)c1ccncc1	x	n	x	x	n	1.4	n	n
Cc1c2c(n3c(nc4ccccc43)c1C#N)N(CCCN(C)C)CC2	n	n	n	n	n	n	x	x
O=C(O)c1ccc(N=N/C(=N\Nc2ccc(C(=O)O)cc2)c2ccccc2)cc1	x	n	n	n	n	n	x	x
O=C(C[C@@H]1CC[C@@H](NC(=O)Nc2ccc3c(c2)OCO3)[C@@H](CO)O1)NCc1ccc(F)cc1	n	n	x	x	n	n	x	x
CC(C(=O)NCc1ccc2c(c1)OCO2)N(c1ccccc1)S(C)(=O)=O (stereo not given)	n	x	n	n	x	x	x	x
Cc1cnc(C)c(N2CCN(Cc3nc(-c4ccc(C)o4)oc3C)CC2)n1	n	n	x	n	n	n	x	x
CO[C@H](CN(C)S(=O)(=O)c1cccc(Cl)c1)[C@H](C)CN([C@H](C)CO)S(=O)(=O)c1cccc(Cl)c1	n	n	n	x	n	2.0	n	n
O=C(N/N=C/c1sc(N2CCOCC2)nc1-c1ccccc1)c1ccccc1Cl	n	n	n	n	n	n	x	x
Cc1noc(C)c1S(=O)(=O)Nc1ccc2c(c1)CC(=O)N([C@@H](C)CO)C[C@@H](C)[C@H](CN(C)C(=O)Nc1ccc(F)cc1)O2	n	n	n	x	n	n	x	x
CCN(CCn1cccn1)C(=O)CCc1nnc(Cc2c[nH]c3ccccc23)o1	n	n	n	n	n	12.3	n	n
O=C(C[C@@H]1CC[C@H]2[C@@H](COC[C@@H](O)CN2Cc2cccc(C(F)(F)F)c2)O1)NCc1ccncc1	n	n	n	x	n	14	n	n
Cc1noc(NC(=O)c2cccc(Cl)c2Cl)c1C#N	n	n	n	n	n	1.3	n	n
C[C@@H]1CCCCO[C@@H](CN(C)Cc2ccncc2)[C@@H](C)CN([C@H](C)CO)C(=O)c2cc(NC(=O)CCCN(C)C)ccc2O1	n	n	x	x	n	n	x	x
COc1ccc(S(=O)(=O)N(C)CC(=O)Nc2cccc(C(C)=O)c2)cc1C	n	x	n	n	x	x	x	x
C[C@H]1CN([C@@H](C)CO)C(=O)c2cc(C#CCN(C)C)cnc2O[C@@H]1CN(C)C(=O)Nc1cccc(F)c1	n	n	x	x	n	n	x	x
CNC[C@H]1Oc2ccc(NC(=O)Nc3ccccc3)cc2CC(=O)N([C@@H](C)CO)C[C@H]1C	n	n	x	x	n	n	x	x
CCCC#Cc1ccc2c(c1)O[C@H](CN(C)C(C)=O)[C@@H](C)CN([C@@H](C)CO)S2(=O)=O	n	n	n	x	n	1.5	n	n
CCCNC(=O)N1C[C@@H]2[C@H](c3ccccc31)[C@H](CO)N2Cc1ccc(F)cc1	n	n	x	x	n	1.3	n	n
O=C(Nc1ccc(S(=O)(=O)N2CCOCC2)cc1)c1ccc(F)cc1	n	n	n	n	n	1.4	x	n	FGF22 TSA=n
CCOc1ccc(NC(=O)CC2C(=O)N(c3ccccc3)C(=S)N2Cc2ccccn2)cc1 (stereo not given)	n	x	n	n	x	x	x	x
O=C(CSc1ncnc2ccccc12)Nc1cc(S(=O)(=O)N2CCCCC2)ccc1Cl	n	x	x	n	x	x	x	x
SMILES	ARNT TACC3 PPI	MLL AF4-AF9 inh	FN deposition inh	PDI inh	ERp5 block	FGF22 binding-1	FGF22 binding-2	SYPRO no-protein	others
O=C(COC(=O)C1CC1)Nc1ncc(Cl)cc1Cl	n	n	n	n	n	n	x	x
CCOC(=O)c1c(C)oc2cc(Br)c(O)c(Br)c12	x	n	n	x	n	1.4	n	n
CCC(C(=O)Nc1ccccc1N1CCCC1)c1ccccc1 (stereo not given)	n	n	n	n	n	n	x	x
Nc1ccc(C(=O)Nc2ccc(OC(F)(F)C(F)F)c(NC(=O)c3ccc(N)cc3)c2)cc1	n	n	n	n	n	1.7	n	n
COc1ccc(NC(=O)COC(=O)Cc2c[nH]c3ccccc23)cc1Cl	n	n	n	n	n	1.7	n	n
C/C=C/c1ccc([C@H]2[C@@H](CO)N(CC3CCOCC3)C23CN(C(=O)COC)C3)cc1	x	n	n	x	n	1.7	n	n
O=C(C[C@H]1CC[C@@H]2[C@H](COC[C@H](O)CN2S(=O)(=O)c2cccc(F)c2)O1)Nc1ccccc1	n	n	n	x	n	2.0	n	n
CN1c2ccccc2Oc2nnc(Cl)cc21	n	n	n	n	n	n	x	x
O=C(C[C@@H]1CC[C@@H]2[C@H](COC[C@H](O)CN2C(=O)c2ccccn2)O1)NC1CCC1	n	n	n	x	n	n	x	x
COc1ccc(OC(C)C(=O)N(C)Cc2nc(-c3cccc(C)c3)no2)cc1 (stereo not given)	n	n	n	n	n	1.6	n	n
CCOC(=O)Cn1c2ccccc2n2nc(CCC(=O)O)c(=O)nc12	n	n	n	n	n	18.7	n	n
COc1ccc(Nc2nnc(-c3ccncc3)s2)cc1Cl	n	n	n	n	n	1.5	n	n
Cc1c2c(n3c(nc4ccccc43)c1C#N)N(CCN(C)C)CC2	n	n	n	n	n	1.4	n	n
CCCNC(=O)COCc1cc(-c2ccc3c(c2)OCO3)on1	n	n	n	n	n	29	n	n
COc1cc2ccccc2cc1C(=O)OCC(=O)c1c(N)n(C)c(=O)n(C)c1=O	n	n	n	n	n	17.2	n	n
O=C(N[C@H]1CC[C@@H](CC(=O)N2CCOCC2)O[C@H]1CO)c1ccc2c(c1)OCO2	n	n	n	x	n	n	x	x
COc1cc2cc(NC(C)=O)cc(NCc3ccccc3)c2cc1OC	n	n	n	n	n	1.5	n	n
COCCNC(=O)C[C@@H]1CC[C@H](NS(=O)(=O)c2ccc(C)cc2)[C@H](CO)O1	n	n	n	x	n	n	x	x
O=C(NC1CCCCC1)N[C@H]1CC[C@H](CCNS(=O)(=O)c2ccc(F)cc2)O[C@@H]1CO	n	n	x	x	n	n	x	x
C[C@@H]1CN([C@@H](C)CO)C(=O)c2cc(N(C)C)ccc2O[C@@H]1CN(C)Cc1ccc(Oc2ccccc2)cc1	x	x	n	x	x	x	x	x
